Reference: ChEMBL document CHEMBL1142473, “Antitumor studies. Part 5: Synthesis, antitumor activity, and molecular docking study of 5-(monosubstituted amino)-2-deoxo-2-phenyl-5-deazaflavins” (Bioorg Med Chem, 2008)
Converted amounts (≈) assume the structure as drawn.

Assays:
CCRF-HSB-2 = test: Growth inhibition of human CCRF-HSB-2 cells by MTT method; format: functional, cell-based
Procedure, shortened: (§1)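 IC50 taken from the dose-response curve; AraC run alongside as positive control.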

KB = test: Growth inhibition of human KB cells by MTT method; format: functional, cell-based; procedure, shortened: as §1

SMILES	IC50 (CCRF-HSB-2) [µg/mL]	IC50 (KB) [µg/mL]
CCCCCCCCNc1c2c(=O)nc(-c3ccccc3)nc-2n(C)c2ccc(C)cc12	8.6 (≈ 20.1 µM)	4.7 (≈ 11 µM)
CCCNc1c2c(=O)nc(-c3ccccc3)nc-2n(C)c2ccccc12	> 100	18 (≈ 52.3 µM)
Cn1c2nc(-c3ccccc3)nc(=O)c-2c(NCc2ccccc2)c2ccccc21	> 100	66.9 (≈ 170 µM)
CCCCCCCCNc1c2c(=O)nc(-c3ccccc3)nc-2n(C)c2ccccc12	> 100	32.9 (≈ 79.4 µM)
CCn1c2nc(-c3ccccc3)nc(=O)c-2c(NCc2ccccc2)c2cc(C)ccc21	6.9 (≈ 16.4 µM)	17.2 (≈ 40.9 µM)
CCCCCCCCNc1c2c(=O)nc(-c3ccccc3)nc-2n(CC)c2ccccc12	20.4 (≈ 47.6 µM)	12 (≈ 28 µM)
CCn1c2nc(-c3ccccc3)nc(=O)c-2c(NCc2ccccc2)c2ccccc21	6.1 (≈ 15 µM)	4.7 (≈ 11.6 µM)
CCn1c2nc(-c3ccccc3)nc(=O)c-2c(NCCc2ccccc2)c2ccccc21	63.3 (≈ 151 µM)	53.4 (≈ 127 µM)
CCCCCCCCNc1c2c(=O)nc(-c3ccccc3)nc-2n(CC)c2ccc(C)cc12	5.7 (≈ 12.9 µM)	2 (≈ 4.52 µM)
COC(=O)c1ccccc1Nc1c2c(=O)nc(-c3ccccc3)nc-2n(C)c2ccccc12	> 100	> 100
CCCCNc1c2c(=O)nc(-c3ccccc3)nc-2n(C)c2ccc(C)cc12	2.1 (≈ 5.64 µM)	2.7 (≈ 7.25 µM)
Cn1c2nc(-c3ccccc3)nc(=O)c-2c(NCCc2ccccc2)c2ccccc21	17.7 (≈ 43.5 µM)	22 (≈ 54.1 µM)
Nc1ccn([C@@H]2O[C@H](CO)[C@@H](O)[C@@H]2O)c(=O)n1 [CYTARABINE]	0.017 (≈ 0.0699 µM)	0.42 (≈ 1.73 µM)
Cc1ccc(Nc2c3c(=O)nc(-c4ccccc4)nc-3n(C)c3ccccc23)cc1C	0.75 (≈ 1.85 µM)	1.6 (≈ 3.94 µM)
CCCCNc1c2c(=O)nc(-c3ccccc3)nc-2n(CC)c2ccccc12	8.3 (≈ 22.3 µM)	7.6 (≈ 20.4 µM)
CCCCNc1c2c(=O)nc(-c3ccccc3)nc-2n(C)c2ccccc12	4.7 (≈ 13.1 µM)	6.6 (≈ 18.4 µM)
CCCCNc1c2c(=O)nc(-c3ccccc3)nc-2n(CC)c2ccc(C)cc12	8.9 (≈ 23 µM)	8.6 (≈ 22.3 µM)
Cc1ccc(Nc2c3c(=O)nc(-c4ccccc4)nc-3n(C)c3ccccc23)cc1	1.1 (≈ 2.8 µM)	1.8 (≈ 4.59 µM)
